Measured values reported in the RNAGym collection of RNA variant scans (doi:10.1126/science.aae0568).
This sample holds only a part of the variants without activity.

B1: tRNA (parent)
chain: GUUCCGUUGGCGUAAUGGUAACGCGUCUCCCUCCUAAGGAGAAGACUGCGGGUUCGAGUCCCGUACGGAACG

Variants of: B1
Test: yeast fitness relative to wild type (ratio to wild type); higher = fitter; tRNA-Arg(CCU), competitive growth, 37 C, YPD
In short: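 Amplicons of the tRNA-Arg(CCU) gene were sequenced, 100-nucleotide paired-end, from the start population and from each end population of a pooled yeast competition. The competition, in six parallel replicates, lasted 24 hours in YPD at 37°C. Fitness relative to wild type was calculated from changes in genotype frequencies. Genotypes had to have ≥ 100 starting reads, and estimates < 0.5 were set to 0.5.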

Row | Variant | yeast fitness
1 | C5A U32A A36C A70G | ≤ 0.5
2 | C5G A42U G67A | 0.532
3 | C5G C11G C30U C31U A57G G63A | ≤ 0.5
4 | C5G A20C C34G | ≤ 0.5
5 | C5G C24U | 0.893
6 | C5G C22G U28A C31G C55A G68C | 0.551
7 | C5G A43G A69U | 0.762
8 | C5G C11U A37C U64C | 0.609
9 | C5G C11U A37U | ≤ 0.5
10 | C5A U32G C49G | ≤ 0.5
11 | C5G C11A A14G G25C U28C C29G | ≤ 0.5
12 | C5G | 0.992
13 | C5A U28G A65U | ≤ 0.5
14 | C5G A37C C61U | ≤ 0.5
15 | C5G C11A U26C A40U U64C | ≤ 0.5
16 | C5G A14C C29A C31G G56A | ≤ 0.5
17 | C5A U54C A65U | ≤ 0.5
18 | C5G A37U A43C A65U | ≤ 0.5
19 | C5G A15C A42C G52A U53A | ≤ 0.5
20 | C5A U54G A65U | ≤ 0.5
21 | C5G A36U U54C | ≤ 0.5

Row | Variant | yeast fitness
22 | C5G A36U C61U A65C G67A G68A | ≤ 0.5
23 | C5G A20C C24U G68A | ≤ 0.5
24 | C5G A14G A65U | 0.538
25 | C5G A14G G44C C62U C66U A69C | ≤ 0.5
26 | C5G A20C C29G | 0.538
27 | C5G A36G A43U A69C | 0.655
28 | C5G C22G C55U | ≤ 0.5
29 | C5G A37C G38A | 0.562
30 | C5A U47C G51A A65C | ≤ 0.5
31 | C5G A15U G41C C55A | ≤ 0.5
32 | C5A U54C A70U | 0.532
33 | C5G A15U G58A G67A | 0.626
34 | C5G A21G U59A A69C A70C | ≤ 0.5
35 | C5A U19A G38C A57C C62U | ≤ 0.5
36 | C5G C11U A37C C49U C60A | 0.557
37 | C5G C24G C29A A43U G68C | ≤ 0.5
38 | C5G A45U C61U C66U | ≤ 0.5
39 | C5G A15U A40U G67C | ≤ 0.5
40 | C5G C22A A42C | ≤ 0.5
41 | C5G A14C C30U | ≤ 0.5
42 | C5A U53C C62U | ≤ 0.5

Row | Variant | yeast fitness
43 | C5G A15G U16A A20G U28A C30A C33A A36U A65U A69C | ≤ 0.5
44 | C5A U47A C55A G68A | ≤ 0.5
45 | C5G A15C A42C | 0.584
46 | C5G A20G A36C | 0.52
47 | C5G A40U C62U | ≤ 0.5
48 | C5G C11A A20U C29A A37C | ≤ 0.5
49 | C5G A40G U54A | 0.579
50 | C5A U28A A40U C61G | ≤ 0.5
51 | C5G A37C G51A U53C C62A | ≤ 0.5
52 | C5G A14C A36C A45C G48A | ≤ 0.5
53 | C5G A21C C29U C31G A43U A65U | ≤ 0.5
54 | C5G C22A C33G | 0.61
55 | C5G A14C C29U C33G A65C | ≤ 0.5
56 | C5A U26A C31A C49U | ≤ 0.5
57 | C5G A20U A21G C22G U35A G44A C55U C60G U64A G67A | 0.649
58 | C5G A20G A42G C66G | ≤ 0.5
59 | C5G A14G C24G A40U G48C C60U A69C | 0.601
60 | C5G A40U G44A C61A | 0.567
61 | C5G A20U C30U C62U | ≤ 0.5
62 | C5A U19A C62A A69U | ≤ 0.5
63 | C5A U19A C66U | 0.66

Row | Variant | yeast fitness
64 | C5G A21G C30U A40U | ≤ 0.5
65 | C5G A40G A57G | ≤ 0.5
66 | C5G A43G G56A C61G C62A | ≤ 0.5
67 | C5G A37C A69C | 0.511
68 | C5G C11U A70C | ≤ 0.5
69 | C5G A14C C29A C31G U54A A70G | 0.531
70 | C5G A15G U16A A20G U28A C30A C33A A36U A70U | ≤ 0.5
71 | C5G A21C C33G | ≤ 0.5
72 | C5G A21C C33U | 0.535
73 | C5G C22G C55G G63C | 0.679
74 | C5G A42C G68U | 0.593
75 | C5G C11A A14G G25C C29G C60U | ≤ 0.5
76 | C5G A14U U28C C46G C61U | ≤ 0.5
77 | C5G A20U U28G | ≤ 0.5
78 | C5G C24G C60G | 0.518
79 | C5G A14C U16A C30U G38C G41C C66U | ≤ 0.5
80 | C5G C11G A21C U28G C66U | 0.605
81 | C5G A20U A70C | 0.68
82 | C5G C22U U28G U54C A65G | ≤ 0.5
83 | C5G A15U G41A G58A | ≤ 0.5
84 | C5G A42G C60G C61G | 0.669
